Source: PubChem BioAssay
Most compounds without a hit are left out; they make up all but 4.7% or so of the library.
SKN-1 inh – blocks SKN-1 activity in C. elegans. 360,000 compounds, 0.49% hits. AID 624304. inhibition, % at 21.8 µM. C. elegans VP596 Pgst-4::GFP/RFP ratio, acrylamide-induced, 24 h;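 active = interference check ratio from 0.5 to 1.5 plus GFP to RFP signal ratio inhibition reaching or exceeding a fixed threshold, cut at about 30% in these data, passing the limit was not always enough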
GRIN3A LBD mod – modulates the human NR3A ligand-binding domain. Tm shift relative to glycine control, % at 25 µM. NR3A LBD differential scanning fluorimetry, Tm shift; 0% = protein alone, 100% = glycine-bound protein. 340,000 compounds, 2.5% hits. AID 1259313;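 active = melting temperature shift of at least 10% of the positive control shift, at one fixed dose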
ADAM10 inh – inhibits human ADAM10; inhibition, % at 7 µM; 370,000 compounds, 0.62% hits; AID 720582; recombinant ADAM10, EDANS/DABCYL FRET peptide cleavage, 3 h;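 active = inhibition above a per-campaign cutoff equal to the mean of compounds falling between control-based bounds plus 3 SD, cut at about 20% in these data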;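 note: 0% = DMSO wells while the 100% control is not disclosed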
MT1-MMP act inh – MT1-MMP (human) activation inhibition | GFP/RFP ratio change, % at 20 µM | 360,000 compounds, 0.061% hits | HT1080 RFP-PRO-GFP cells, GFP/RFP ratio fluorescence, overnight; percent of plate control window, DMSO zero;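 active = GFP/RFP ratio change of at least 30% with cell ATP level not reduced by more than half and red fluorescence within 50% of control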
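Assay system – RFP-PRO-GFP reporter HT1080 cells · Compound dosing – single dose of 20 µM compound, 1% DMSO final · Incubation – overnight compound exposure at 37 °C · Measure – GFP/RFP fluorescence ratio · Benchmarks – DMSO wells and RFP-L50D-GFP cells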
ADAM17 inh – inhibits human ADAM17; P78536; recombinant ADAM17, EDANS/DABCYL FRET peptide cleavage; inhibition, % at 6.95 µM; 370,000 compounds, 0.83% hits;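 active = inhibition above the mean of compounds lying between control limits plus 3 SD, set per campaign, cut at about 8.5% in these data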;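 note: 0% = DMSO-only wells as the low control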
Target sequence (P78536 215-824 limits assumed): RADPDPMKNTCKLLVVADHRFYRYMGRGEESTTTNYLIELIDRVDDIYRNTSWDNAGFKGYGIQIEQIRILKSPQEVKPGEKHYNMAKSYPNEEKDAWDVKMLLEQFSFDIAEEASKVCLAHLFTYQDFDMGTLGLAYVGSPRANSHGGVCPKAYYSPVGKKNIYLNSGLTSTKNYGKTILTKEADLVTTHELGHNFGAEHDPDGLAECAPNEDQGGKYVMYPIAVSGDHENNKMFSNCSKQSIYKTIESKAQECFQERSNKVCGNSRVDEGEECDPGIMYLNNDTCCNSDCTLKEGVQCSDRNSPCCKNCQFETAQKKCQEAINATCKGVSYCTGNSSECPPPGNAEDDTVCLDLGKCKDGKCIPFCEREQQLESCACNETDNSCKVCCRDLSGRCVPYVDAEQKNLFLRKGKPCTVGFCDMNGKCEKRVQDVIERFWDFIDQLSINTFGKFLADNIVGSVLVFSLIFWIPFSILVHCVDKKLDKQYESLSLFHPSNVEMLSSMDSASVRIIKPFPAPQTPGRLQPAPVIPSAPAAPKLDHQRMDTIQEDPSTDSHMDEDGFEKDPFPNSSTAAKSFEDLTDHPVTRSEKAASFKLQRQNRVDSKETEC
MPTP block – permeability transition pore inhibition; isolated mouse mitochondria, Ca2+ swelling absorbance, 30 min; inhibition, % at 10 µM; 360,000 compounds, 1.4% hits; AID 602449;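 active = inhibition of 50% or more, scaled per plate between neutral and stimulator controls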;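 note: 0% = DMSO wells given calcium and 100% = 1 mM EGTA wells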
The depositor's hits bear a star; i = inactive; x = no result shown.

SMILES	SKN-1 inh	GRIN3A LBD mod	ADAM10 inh	MT1-MMP act inh	ADAM17 inh	MPTP block
Cc1ccc(C2CC(=O)Oc3cc(C)c(Br)c(C)c32)cc1 (centres undefined)	-7	18*	6	5	1	-2
COc1ccc(CCNc2oc(-c3ccc(OC)c(OC)c3)nc2C#N)cc1	14	16*	i	4	-293	0
CCOc1cccc(C=NNc2ccc(S(=O)(=O)Nc3ccccc3C(=O)O)cc2[N+](=O)[O-])c1O	18	17*	7	7	8	0
O=C(NC(=S)Nc1ccc(CN2CCOCC2)cc1)c1cccc([N+](=O)[O-])c1	-4	0	0	9	6	-1
Oc1ccc(-c2nc3ccccc3s2)cc1	-11	15*	-449	-2	-133	6
Cc1ccccc1NC(=S)NCc1ccc2c(c1)cc(C)n2C	24	-3	-11	-5	-5	0
Cc1cc([N+](=O)[O-])nn1CCCC(=O)Nc1sc2c(c1C(N)=O)CCCC2	-6	17*	2	7	-2	3
O=C(O)CCc1ccc(-c2cccs2)n1NC(=O)c1ccco1	-5	0	-1	1	-1	-1
O=C(CSc1ncn[nH]1)Nc1nc(-c2ccccc2)cs1	-4	0	-3	0	0	12
CC(O)(c1ccc(F)c(F)c1)c1nc(-c2csc3ccccc23)cs1 (centres undefined)	31	x	8	0	6	0
COc1ccc(NC(=S)Nc2ccc3nc(C)c(C)nc3c2)cc1	-7	-5	-72	-1	-17	3
Cc1c(N2C(=O)/C(=C\c3ccccc3O)SC2=S)c(=O)n(-c2ccccc2)n1C	15	0	-10	-2	-6	1
Cc1ccc2c(c1)C1CC(C)(O2)N(c2cccc(C(=O)NCc3ccccn3)c2)C(=O)N1 (centres undefined)	5	-8	1	1	-1	-2
CCOC(=O)c1cc(-c2ccco2)nc2c1c(C)nn2-c1ccccc1	40*	1	-11	4	-6	-2
COc1cc(-c2cn[nH]c2N)cc(OC)c1OC	-5	1	x	10	x	0
CCNC(=O)COC(=O)c1ccc(-c2nc3ccccc3s2)s1	3	-5	-102	6	-19	0
O=C(CN(c1cccc(Cl)c1)S(=O)(=O)c1ccc(Cl)cc1)N1CCc2ccccc2C1	4	11*	-8	2	-2	1
CCCCC(=O)/C=C/n1c(=S)oc2ccccc21	39*	0	-2	-3	-5	1
Cc1cccc(C)c1NC(=O)COC(=O)c1cc(S(=O)(=O)Nc2ccc(Cl)cc2)ccc1O	6	8	-2	0	-2	0
CN(CC(=O)Nc1ccc(N2CCOCC2)cc1)C(=O)Cc1ccccc1	8	2	-1	1	-5	-3
CCn1c(SCC(=O)C(C)(C)C)nnc1-c1cnccn1	-7	0	-3	7	-5	1
CCCCC1=C(C(=O)OCC)C(C(=O)OCC)Oc2ccccc21 (centres undefined)	0	18*	-10	-3	-4	0
O=C(Nc1ccon1)c1ccc(OC2CCCC2)cc1	5	23*	2	5	-1	9
CCOc1ccccc1NC(=O)CC1(CC(=O)N2CCOCC2)CCCC1	1	13*	8	4	0	-1
O=C(CCn1c2c(c3ccccc31)CCCC2)NNC(=O)c1ccc(Cl)c([N+](=O)[O-])c1	1	20*	0	2	1	26
SMILES	SKN-1 inh	GRIN3A LBD mod	ADAM10 inh	MT1-MMP act inh	ADAM17 inh	MPTP block
C[C@H]1CN([C@@H](C)CO)S(=O)(=O)c2ccc(Br)cc2O[C@H]1CN(C)Cc1ccccc1	-2	x	2	-4	0	-3
OCC1(Cc2cccc(F)c2)CCN(Cc2ccc3cccc(F)c3n2)CC1	8	-1	-5	-5	-3	1
COc1ccc(-c2cc(C(=O)Nc3c(C)n(C)n(-c4ccccc4)c3=O)c3ccccc3n2)c(OC)c1	36*	-1	-6	-4	-3	0
O=C(/C=C/c1ccco1)c1cccc([N+](=O)[O-])c1	3	-1	-11	0	-2	-2
O=C(Nc1cc(Cl)ccc1-n1cncn1)c1ccc(F)c(S(=O)(=O)N2CCOCC2)c1	10	-1	-2	0	-5	-2
CCC/C(O)=C1\C(=O)CCCC1=NCCc1ccc(OCC)c(OCC)c1	5	5	2	0	-4	1
COc1ccc(CCn2c(-c3ccc(Cl)cc3)n[nH]c2=S)cc1OC	6	0	3	2	-3	-1
O=C1/C(=C/c2ccco2)CCc2ccccc21	65*	14*	-95	-4	-19	4
COc1ccc(-c2ccc(NC(=O)c3ccco3)cc2)nn1	15	x	-17	-1	-5	0
COc1cc(C)nc(NCc2ccccc2)n1	9	-1	1	3	-2	2
Cc1occc1C(=O)Nc1ccc2ccccc2c1	33	24*	6	1	3	-4
CCOC(=O)c1c(S(=O)(=O)NCC2CCN(CCc3cccs3)CC2)c(C)n(C)c1C	23	-1	-2	-3	0	-1
O=C(COC(=O)CNS(=O)(=O)c1ccc(Cl)cc1)NC1CCCCC1	10	2	-20	-3	-1	1
O=C(O)CCN1C(=O)/C(=C\c2cccc(OCc3ccccc3)c2)SC1=S	3	11*	7	4	-1	-1
CC(=O)Nc1ccc2nc(-c3ccc(Br)o3)[nH]c2c1	5	8	-37	-2	-9	-1
COc1cccc(NC(=O)Nc2nnc(CC(=O)Nc3ccccc3)s2)c1	9	23*	10	-14	2	2
CCOC(=O)c1c(/N=C/c2cc(OC)cc([N+](=O)[O-])c2O)sc(C)c1C	8	8	-1	1	-1	-4
O=C(OCc1ccc(Cl)cc1Cl)c1cccnc1Cl	-21	12*	6	1	1	0
CCc1nnc(NC(=O)CCN2C(=O)c3ccccc3C2=O)s1	-5	-2	4	3	-2	-1
O=C(NC(=S)Nc1ccccn1)c1ccc([N+](=O)[O-])cc1	-1	11*	3	3	-3	-1
COc1cc(/C=N/N2CCOCC2)ccc1OCc1ccc(Cl)cc1	11	22*	2	5	-3	2
CCOC(=O)CN1NC2(CCC(C)CC2)NC1=S (centres undefined)	7	2	-2	-3	-1	1
